A selection: hits, their analogues and other compounds. The true share with any hit is near 1.6%.
MBD2 DNA inh – inhibitors of MBD2 binding to methylated DNA, primary screen, biochemical, TR-FRET, DNA-binding domain, human. Methyl-CpG-binding domain protein 2 (Homo sapiens), Q9UBB5. MBD2 binding to methylated oligonucleotide. inhibition, % at 4.4 µM. actives 0.31% (n = 370,000); in the data active = inhibition above about 13%
LEDGF integ inh – blockers of LEDGF/p75-dependent integrase strand transfer – biochemical, TR-FRET, high throughput, primary screen; TR-FRET IN-LEDGF/p75 DNA integration, Eu/Cy5; inhibition, % at 3.7 µM; actives 0.64% (n = 370,000); AID 743269, 2014;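 active = inhibition above the screen-wide mean plus 3 SD, cut at about 13% in these data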;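 note: signal is the Cy5 over europium emission ratio at 671 and 618 nm; 0% = plate median of compound wells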
UHRF1 binding – UHRF1 methylated DNA binding inhibitors, primary screen, counter-screen for MBD2 inhibitor project, biochemical, TR-FRET, human UHRF1, single concentration | E3 ubiquitin-protein ligase UHRF1 (Homo sapiens), Q96T88 | UHRF1 binding to methylated oligo | inhibition, % at 4.4 µM | actives 0.75% (n = 370,000) | AID 687016, 2013;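 note: UHRF1 SRA domain binding a hemimethylated CpG hairpin DNA probe; 0% = median of test compound wells and 100% = reference inhibitor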
Target sequence (Q96T88 whole entry, looked up, the tested form may be a part): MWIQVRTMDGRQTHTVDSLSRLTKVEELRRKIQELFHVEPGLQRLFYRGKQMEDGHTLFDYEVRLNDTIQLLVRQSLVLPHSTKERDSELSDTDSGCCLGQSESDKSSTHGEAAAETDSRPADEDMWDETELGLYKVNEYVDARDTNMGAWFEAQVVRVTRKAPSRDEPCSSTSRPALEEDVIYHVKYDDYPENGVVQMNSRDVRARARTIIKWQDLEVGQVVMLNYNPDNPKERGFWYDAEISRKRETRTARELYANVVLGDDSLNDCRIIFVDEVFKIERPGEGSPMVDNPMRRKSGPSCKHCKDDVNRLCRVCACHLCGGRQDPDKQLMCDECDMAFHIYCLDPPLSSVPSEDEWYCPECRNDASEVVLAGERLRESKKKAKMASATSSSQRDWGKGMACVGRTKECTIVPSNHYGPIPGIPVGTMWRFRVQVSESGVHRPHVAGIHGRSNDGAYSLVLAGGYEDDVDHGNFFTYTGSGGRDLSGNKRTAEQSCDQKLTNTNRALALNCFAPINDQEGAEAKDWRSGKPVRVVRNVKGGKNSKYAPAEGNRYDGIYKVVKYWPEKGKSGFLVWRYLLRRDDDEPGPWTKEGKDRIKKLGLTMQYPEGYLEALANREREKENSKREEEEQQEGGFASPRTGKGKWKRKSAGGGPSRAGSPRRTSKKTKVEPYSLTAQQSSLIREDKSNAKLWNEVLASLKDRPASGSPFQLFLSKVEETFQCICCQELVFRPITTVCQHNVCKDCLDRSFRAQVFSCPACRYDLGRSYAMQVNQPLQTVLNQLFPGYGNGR
TDP2 inh – human TDP2 enzyme inhibitors, primary screen, biochemical, epi absorbance, recombinant enzyme | actives 0.34% (n = 370,000) | T5PNP hydrolysis, p-nitrophenol absorbance 415 nm | inhibition, % at 12.8 µM;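 active = inhibition above the mean of all tested compounds plus 3 SD, set per campaign, cut at about 25% in these data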;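 note: 0% = DMSO with enzyme and 100% = buffer with substrate but no TDP2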
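Incubation: 2 h at 37 °C; Test system: recombinant human TDP2; Quantity: enzyme 120 nM; Read-out basis: percent inhibition; Medium: 50 mM Tris-HCl pH 7.5 with Mg2+, KCl, DTT, BSA; Repeats: single replicate; Compound: 12.8 µM single point, 1% DMSO; Signal: epi absorbance; Reagent: 5 mM T5PNP chromogenic substrate; Benchmarks: no-enzyme high, DMSO-plus-enzyme low.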
UHRF1 ctr MBD2 – UHRF1 methylated DNA binding inhibitors, counter-screen for MBD2 inhibitor project, biochemical, TR-FRET, human UHRF1 | UHRF1 binding to methylated oligonucleotide | shares compounds with MBD2 DNA inh | inhibition, % at 4.4 µM | actives 25% (n = 1,000) | AID 720530, 2013;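 note: UHRF1 SRA domain binding a labeled hemimethylated CpG hairpin DNA; 0% = vehicle only and 100% = reference inhibitor with vehicle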
MBD2 DBD conf – inhibitors of MBD2 binding to methylated DNA, confirmation, biochemical, TR-FRET, DNA-binding domain, human; shares compounds with MBD2 DNA inh; TR-FRET MBD2-DBD binding to methylated oligonucleotide; inhibition, % at 4.4 µM; actives 26% (n = 1,000); in the data active = inhibition above about 14%
* marks the source's active call; other numbers are inactive results. Cut-off read from the data, not from the text of the source, unless noted: active = inhibition above about 21%; inactive = the rest.

CCn1nc(C(=O)Nc2nc(-c3ccccn3)cs2)c2ccccc2c1=O was read as MBD2 DNA inh 27.0*, LEDGF integ inh -5.4, UHRF1 binding -2.5, TDP2 inh 3.3, UHRF1 ctr MBD2 -2.9 and MBD2 DBD conf 4.4.
Screening CCCn1c(N)c(N2CCCCC2)c(=O)n(CC(=O)Nc2ccc(OC(F)(F)F)cc2)c1=O returned MBD2 DNA inh 17.6*, LEDGF integ inh 11.5, UHRF1 binding 23.7*, TDP2 inh 22.3, UHRF1 ctr MBD2 15.4 and MBD2 DBD conf 2.4.
COC(=O)[C@H](CC(C)C)N(CCc1cn(CC2CCCCC2)nn1)S(=O)(=O)c1ccc(F)cc1Br was read as MBD2 DNA inh 4.6, LEDGF integ inh -0.7, UHRF1 binding 2.2 and TDP2 inh 2.7.
CCOC(=O)[C@]12CCCC3=C1N(CCC3)C(=O)[C@@H](CC(=O)NCc1cccc(C(F)(F)F)c1)C2 was read as MBD2 DNA inh 1.2, LEDGF integ inh -3.1, UHRF1 binding 0.9 and TDP2 inh 4.0.
Screening COC(=O)[C@]12C[C@H](CC(=O)NCCCN3CCCC3=O)C(=O)N(Cc3ccc(Cl)cc3Cl)C1=C[C@H](C1CCCC1)O[C@@H]2C returned MBD2 DNA inh 14.9*, LEDGF integ inh -3.5, UHRF1 binding 0.3, TDP2 inh -4.7, UHRF1 ctr MBD2 12.5 and MBD2 DBD conf 3.1.
Screening O=C(CSc1cn[nH]n1)Nc1cccc(C(=O)O)c1 returned MBD2 DNA inh 15.4*, LEDGF integ inh 0.4, UHRF1 binding -0.1, TDP2 inh 4.1, UHRF1 ctr MBD2 1.5 and MBD2 DBD conf 5.8.
Screening CCCCn1nnnc1C(CCSC)N1CCN(C/C=C/c2ccccc2)CC1 (stereo not drawn) returned MBD2 DNA inh -5.3, LEDGF integ inh 2.1, UHRF1 binding 0.0 and TDP2 inh -4.7.
`Nc1c(Cl)cc(Cl)cc1C(=O)OCC(=O)N1CCCC1` gave MBD2 DNA inh 1.2, LEDGF integ inh -0.4, UHRF1 binding -1.4 and TDP2 inh 0.0.
CCCCCCn1cc(CN2CC(N3CCN(C)CC3)CS2(=O)=O)nn1 (stereo not drawn) was read as MBD2 DNA inh 12.2, LEDGF integ inh -1.1, UHRF1 binding 17.4 and TDP2 inh 7.2.
Screening O=C(NCC1CCN(C(=O)C(=O)c2cccs2)CC1)c1ccc2c(c1)CCO2 returned MBD2 DNA inh 18.6*, LEDGF integ inh -3.5, UHRF1 binding 14.4, TDP2 inh 11.1, UHRF1 ctr MBD2 7.0 and MBD2 DBD conf 3.1.
For O=C(OCc1cc(=O)n2c(n1)sc1ccccc12)c1ccc2c(=O)n3c(nc2c1)CCC3 the results were MBD2 DNA inh 22.0*, LEDGF integ inh 7.2, UHRF1 binding 39.4*, TDP2 inh -0.3, UHRF1 ctr MBD2 26.6* and MBD2 DBD conf 22.3*.
`O=S(=O)(Nc1cccc(S(=O)(=O)N2CCCC2)c1)c1cccc(Br)c1` gave MBD2 DNA inh 104.5*, LEDGF integ inh -2.4, UHRF1 binding -1.1, TDP2 inh -0.3, UHRF1 ctr MBD2 8.3 and MBD2 DBD conf 1.6.
For COc1c2ccoc2cc2oc(C)cc(=O)c12 the results were MBD2 DNA inh -5.6, LEDGF integ inh 3.9, UHRF1 binding -3.0 and TDP2 inh -13.3.
`COc1ccc(/C=N\NC(=S)SCN2C(=O)C3CCC(C)(C2=O)C3(C)C)cc1` (stereo not drawn) gave MBD2 DNA inh 47.7*, LEDGF integ inh 4.0, UHRF1 binding -10.6, TDP2 inh -1.7, UHRF1 ctr MBD2 -11.0 and MBD2 DBD conf -0.9.
`O=C(CSc1cc(Cl)ccc1Cl)N/N=C/c1ccc[nH]1` gave MBD2 DNA inh -2.5, LEDGF integ inh -1.6, UHRF1 binding 0.1 and TDP2 inh 5.9.
`C=CCN(C)CC#CCCCCl` gave MBD2 DNA inh 1.5, LEDGF integ inh -1.6, UHRF1 binding -0.8 and TDP2 inh 3.3.
CCCC(=O)Oc1ccc(N(C(=O)CCC)S(=O)(=O)c2cccc([N+](=O)[O-])c2)cc1 was read as MBD2 DNA inh 16.7*, LEDGF integ inh 8.2, UHRF1 binding 28.3*, TDP2 inh -1.4, UHRF1 ctr MBD2 5.8 and MBD2 DBD conf 3.4.
Screening CN(CC(=O)Nc1ccc(N2CCOCC2)cc1)C(=O)CCNC(=O)c1ccccc1Cl returned MBD2 DNA inh 14.1*, LEDGF integ inh -6.0, UHRF1 binding 4.6, TDP2 inh -9.5, UHRF1 ctr MBD2 10.0 and MBD2 DBD conf 2.2.
Screening CC(C)CNC(=O)OCc1cn(Cc2cccc(Cl)c2)nn1 returned MBD2 DNA inh -1.9, LEDGF integ inh 1.7, UHRF1 binding 1.2 and TDP2 inh 0.0.
Screening COC(=O)c1cc2c(c3c4cc(OC)ccc4n(S(=O)(=O)c4ccccc4)c13)C(=O)N(Cc1ccc(C(F)(F)F)cc1)C2 returned MBD2 DNA inh -4.8, LEDGF integ inh -3.7, UHRF1 binding -0.4 and TDP2 inh 8.6.
For COc1ccc(NC(=O)C[C@@H]2C(=O)N(c3ccc(OC)cc3)CC2(C)C)cc1 the results were MBD2 DNA inh 40.0*, LEDGF integ inh 3.7, UHRF1 binding -2.7, TDP2 inh 6.9, UHRF1 ctr MBD2 0.9 and MBD2 DBD conf 5.6.
N#C/C(=C/c1ccc(N2CCCCC2)o1)C(=O)Nc1ccc2ccccc2c1 was read as MBD2 DNA inh -9.1, LEDGF integ inh 4.0, UHRF1 binding -14.1 and TDP2 inh 7.7.
COC(=O)c1ccccc1NC(=O)CSc1nc(O)cc(=O)n1C1CCCC1 was read as MBD2 DNA inh 13.4*, LEDGF integ inh 12.9, UHRF1 binding 24.2*, TDP2 inh -2.7, UHRF1 ctr MBD2 5.3 and MBD2 DBD conf 2.5.
For CC12CCC(C/C1=N\N=C1\NC(=O)/C(=C\c3ccc(Cl)cc3)S1)C2(C)C (stereo not drawn) the results were MBD2 DNA inh 13.2*, LEDGF integ inh -8.0, UHRF1 binding 17.4, TDP2 inh 3.2, UHRF1 ctr MBD2 3.3 and MBD2 DBD conf 0.7.
Screening CN1CCN(c2ccc3c(c2)Oc2ccccc2CN(Cc2cn(Cc4ccc(C(F)(F)F)cc4)nn2)S3(=O)=O)CC1 returned MBD2 DNA inh -1.4, LEDGF integ inh 1.8, UHRF1 binding 0.2 and TDP2 inh -10.3.
CCCc1nc2c3ccccc3ccn2c1Cc1ccc(OC)cc1C was read as MBD2 DNA inh 15.6*, LEDGF integ inh 4.2, UHRF1 binding 26.0*, TDP2 inh -3.2, UHRF1 ctr MBD2 10.2 and MBD2 DBD conf 6.0.

Screens (PubChem)
